Assay outcomes from PubChem.
The list is not random: actives were taken first. Their share in the collection is about 2.2%.
M1 ag: agonists of human M1 muscarinic receptor; 360,000 compounds, 0.33% hits; AID 588814; CHO-K1 hM1, Fluo-8 calcium fluorescence, agonist mode; 0% DMSO, 100% acetylcholine EC100; activation, % at 3 µM; P11229;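 active = activation above the run's mean compound activation plus 3 SD, cut at about 16% in these data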;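 also: peak over basal fluorescence ratio within a 140 s kinetic read after compound addition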
Target sequence (P11229 whole entry, looked up): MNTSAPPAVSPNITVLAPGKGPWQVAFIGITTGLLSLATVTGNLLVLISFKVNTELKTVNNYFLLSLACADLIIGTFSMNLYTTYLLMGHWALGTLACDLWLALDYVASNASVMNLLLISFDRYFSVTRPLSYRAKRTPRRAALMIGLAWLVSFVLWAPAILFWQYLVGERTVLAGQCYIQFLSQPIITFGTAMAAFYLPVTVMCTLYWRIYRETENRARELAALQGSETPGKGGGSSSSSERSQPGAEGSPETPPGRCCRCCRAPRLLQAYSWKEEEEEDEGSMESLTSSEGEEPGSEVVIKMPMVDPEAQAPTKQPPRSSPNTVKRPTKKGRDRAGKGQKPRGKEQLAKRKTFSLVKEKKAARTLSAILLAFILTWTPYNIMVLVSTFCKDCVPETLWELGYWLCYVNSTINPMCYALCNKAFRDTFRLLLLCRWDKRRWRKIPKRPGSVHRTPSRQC
CHRM5 PAM: potentiates acetylcholine response at human M5 receptor. P08912. CHO-K1 hM5, Fluo-8 calcium, ACh EC20 PAM; 0% = ACh EC20, 100% = ACh EC100. activation, % at 3 µM. 360,000 compounds, 0.3% hits. AID 624038;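 active = activation above the run cutoff, the mean activation of all test compounds plus 3 SD, cut at about 18% in these data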
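Replicates: One well per compound, no replicates | System: Human M5 receptor in CHO-K1 cells | Benchmarks: Low control EC20 acetylcholine (0%), high control EC100 acetylcholine (100%) | Probe or stimulus: Acetylcholine, EC20 level | Times: Fluo-8 loading 80 min at 37 °C plus 30 min room temperature | Signal: Intracellular calcium via Fluo-8 fluorescence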
CHRM5 antagonist: blocks acetylcholine activation of human M5 receptor. P08912. CHO-hM5 cells, Fluo-8 calcium fluorescence, ACh EC80. inhibition, % at 3 µM. 360,000 compounds, 0.59% hits. AID 624040;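 active = inhibition above a per-plate cutoff, the mean of that plate's test compounds plus 3 SD, cut at about 27% in these data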;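 also: 0% = acetylcholine EC80 with DMSO and 100% = DMSO without agonist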
M1 antag: human CHRM1 antagonism; P11229; CHO-K1 hM1, Fluo-8 calcium fluorescence, ACh EC80 antagonist; inhibition, % at 3 µM; 360,000 compounds, 1.3% hits; AID 588852;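 active = percent inhibition above its own plate's cutoff, namely the mean of that plate's compound wells plus 3 SD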;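 also: peak over basal fluorescence ratio during 140 s after agonist addition; 0% = ACh EC80 plus DMSO and 100% = DMSO alone without agonist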
CHRM5 agonist: agonists of human muscarinic M5 receptor (CHRM5); 360,000 compounds, 0.19% hits; activation, % at 3 µM; CHO-K1 hM5 cells, Fluo-8 calcium fluorescence; 0% DMSO wells, 100% maximal acetylcholine response;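 active = activation above the run's mean over test compounds plus 3 SD, cut at about 23% in these data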;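 also: signal is peak over basal fluorescence ratio across the kinetic read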
M1 PAM: potentiates human M1 receptor response to acetylcholine; CHO-K1 hM1, Fluo-8 calcium fluorescence, ACh EC20; 0% = ACh EC20, 100% = maximal ACh; 360,000 compounds, 0.088% hits; AID 588819; activation, % at 3 µM; in the data active = activation above about 19%, passing the limit was not always enough
Active calls of the source: *; . = not tested or not shown.

SMILES	M1 ag	CHRM5 PAM	CHRM5 antagonist	M1 antag	CHRM5 agonist	M1 PAM
O=C(Nc1ccccc1[N+](=O)[O-])c1cccc(N2C(=O)CCC2=O)c1	3	8	-6	-23	0	10
O=C(O)Cn1cc(C(=S)N2CCOCC2)c2ccccc21	2	0	-8	-27	2	27*
Cn1cc(C(=O)N2CCN(c3ccccn3)CC2)c(=O)c2cc(S(=O)(=O)N3CCOCC3)ccc21	-4	20*	-4	-8	-2	7
Cn1nc(C(=O)Nc2cccnc2)c2ccccc2c1=O	-3	-3	-4	-12	0	12
Cc1cccc(OC(C)C(=O)Nc2ccccc2C(=O)N2CCCCC2)c1 (stereo unspecified)	-1	-2	0	-2	5	2
N#CCc1ccc(OCCCN2CCC(C(O)(c3ccccc3)c3ccccc3)CC2)cc1	.	-24	71*	.	-3	.
CCCNC(=S)NC1CC2CCCC(C1)N2Cc1ccc(F)cc1 (stereo unspecified)	-9	-9	-3	48*	-21	-23
Cn1nnnc1SCC(=O)N1c2ccccc2Sc2ccc(Cl)cc21	-6	-13	10	30*	-12	-20
CCc1nnc(N/N=C/c2cc(Br)c(O)cc2O)n1N	-1	-6	14	-18	-5	16
CCN(C(=O)CSc1nncs1)c1c(N)n(Cc2ccccc2)c(=O)[nH]c1=O	-1	29*	-7	-6	-2	6
COc1ccc(NC(=S)N2CCC(C(=O)c3ccc(Cl)cc3)CC2)cc1	-1	4	4	-5	1	1
COc1cccc(NS(=O)(=O)c2ccc(-n3cccn3)cc2)c1	4	-14	18	44*	4	-18
c1ccc(OCc2noc(CN3CC[C@@H]4CCCC[C@H]4C3)n2)cc1	1	22*	7	-7	10	12
O=C(NC1CCCC1)C(c1ccco1)N1CCN(c2c(Cl)cncc2Cl)CC1 (stereo unspecified)	.	8	-7	.	-4	.
CCOC(=O)c1cnc2c(C(=O)OC)cccc2c1NCCN1CCOCC1	-11	7	-4	-4	0	13
COc1cccc(/C(C#N)=C/c2c(-c3ccc(Cl)cc3)nc3c(C)cccn23)c1	-5	-5	2	48*	-6	-22
O=C(Nc1nnc(-c2ccco2)o1)C1CC1	-2	23*	-8	-8	6	20
O=C(CN1C(=O)CCC1=O)Nc1ccc(Cc2ccc(NC(=O)CN3C(=O)CCC3=O)cc2)cc1	2	1	4	12	-1	-2
CCN(CC)c1ccc(/C=C/c2cc(-c3ccccc3)c3ccccc3n2)cc1	18*	-5	20	36*	9	-2
O=C(CSc1nnc(NC(=O)CN2CCOCC2)s1)Nc1ccccc1	-1	-2	-6	-24	-1	4
CSc1ccc(S(=O)(=O)N(CC(=O)NN=C2CCN(C)CC2)c2ccc(C)cc2)cc1	0	23*	-4	-6	5	16
CCOC(=O)C1CCCN(CC(=O)Nc2c(F)c(F)c(F)c(F)c2F)C1 (stereo unspecified)	10	15	-3	-3	-2	1
Cn1nnnc1SCCNC(=O)C1CCC(=O)N(Cc2ccc(Cl)cc2)C1 (stereo unspecified)	2	19*	-18	-9	-1	16
Nc1ccc2c(c1)N=[N+]([O-])c1cc(N)ccc1C2	-3	-3	1	-5	-2	11
O=C1Nc2ccccc2/C1=C/c1ccccc1Cl	-4	1	3	-11	-6	2
SMILES	M1 ag	CHRM5 PAM	CHRM5 antagonist	M1 antag	CHRM5 agonist	M1 PAM
CCc1ccc(C(CNC(=O)c2ccc3c(=O)n(-c4ccccc4F)c(=S)[nH]c3c2)N(C)C)cc1 (stereo unspecified)	-5	-6	3	37*	-4	-19
CN1CCN(NC(=O)Nc2cc(Cl)cc(Cl)c2)CC1	-1	-10	44*	22	-3	-5
CCN1CCN(c2ccc(N=Cc3ccccc3O)cc2)CC1	-7	-5	5	10	-9	-4
COc1ccccc1CN(C)C(=O)COC(=O)c1c(C)noc1C	4	0	8	-13	0	18
COc1ccc2nc(NN=C(C)c3ccccn3)cc(C)c2c1	-3	-9	11	-7	-1	5
CCCCN1C(N)=NC[C@@H]1Cc1ccc(O)cc1	-11	-5	9	-1	-3	3
O=C(CN1C(=O)CSC1=O)c1ccccc1	-1	45*	-6	-7	-3	5
Cc1ccc([N+](=O)[O-])c(OCCN2CCC(Cc3ccccc3)CC2)c1	-6	-15	11	84*	-12	-23
Cc1c(NC(=O)c2cc(-c3cccs3)nc3ccccc23)c(=O)n(-c2ccccc2)n1C	-1	-19	27*	23	4	-16
CCN(CC)S(=O)(=O)c1ccc(OCCNS(C)(=O)=O)cc1	-7	-15	29*	-3	-1	8
COc1ccc(-c2cc(C(=O)N(C)Cc3nc4ccccc4c(=O)[nH]3)c3ccccc3n2)cc1OC	0	-28	16	33*	4	-12
CCn1cc(S(=O)(=O)CC(=O)Nc2cc(C)on2)c2ccccc21	-1	-5	6	18	-4	-5
CN1CCN(c2nc(-c3ccccc3)cc(C(F)(F)F)n2)CC1	-4	-33	4	43*	-13	-19
Cc1nc(C(=O)NCc2ccccc2)sc1C1(C)CC(c2ccccc2)=NO1 (stereo unspecified)	17*	-1	7	-11	13	5
CCCCn1c(N)c(N(CCC(C)C)C(=O)c2cc(Cl)nc3ccccc23)c(=O)[nH]c1=O	10	26*	-13	-1	3	16
Cn1c(CCNC(=O)c2ccccc2F)nnc1SCc1nc2ccccc2c(=O)[nH]1	4	-7	-1	-46	1	30*
CCn1c(SC2CCOC2=O)nnc1-c1ccc(Cl)cc1 (stereo unspecified)	-9	1	-2	-2	-4	6
